Assay results: ChEMBL document CHEMBL1135442, “6-Chloropyridazin-3-yl derivatives active as nicotinic agents: synthesis, binding, and modeling studies” (J Med Chem, 2002)

Test: Inhibition of [3H]cytisine binding to rat cerebral cortical membrane neuronal Nicotinic acetylcholine receptor
In short: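 Rat cerebral cortical membranes, thawed, washed, resuspended in Tris-HCl 50 mM buffer with NaCl 120, KCl 5, MgCl2 1, CaCl2 2.5 mM (pH 7.4 at 4 °C), centrifuged 45000g 20 min. 150-200 µg protein incubated with 0.7 nM [3H]-(-)-cytisine and varied test concentrations, 75 min at 4 °C, triplicate. Nonspecific binding defined with 10 µM (-)-nicotine. Ki values reported.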
In the case of `C[N+]1(C)C2CCC1CN(c1ccc(Cl)nn1)C2`, the Ki is reported as 2.3 nM. `CN1CCCN(c2ccc(Cl)nn2)CC1` gave a Ki of 220 nM. For `Clc1ccc(N2CCNCC2)nn1`, the Ki was 32 nM. For `C[N+]1(C)CCCN(c2ccc(Cl)nn2)CC1`, the Ki was 120 nM. `CN1C2CCC1CN(c1ccc(Cl)nn1)C2` showed a Ki of 39 nM. In the case of `Clc1ccc(N2CCCNCC2)nn1`, the Ki is reported as 1.5 nM. `CN1CCN(c2ccc(Cl)nn2)CC1` showed a Ki of 14 nM. Molecule `Clc1ccc(N2CC3CCC(C2)N3)nn1` has a Ki of 4.1 nM.
